Results taken from ChEMBL document CHEMBL4342513, “Implementation of the CYP Index for the Design of Selective Tryptophan-2,3-dioxygenase Inhibitors” (ACS Med Chem Lett, 2020).
Values after ≈ are worked out from the molar mass of the structure shown. Blank lines part the entries; values can stand above or below the compound they belong to.

How the values were obtained:
[1] = Lipophilicity, log D of compound at pH 7.4; type: physicochemical; conditions: buffer
[2] = species on record: Homo sapiens; assay: Selectivity index, ratio of EC50 for inhibition of IDO1 in human A172 cells in presence of IFNgamma to EC50 for inhibition of TDO in human SW48 cells; type: cell-based
[3] = molecular target: Indoleamine 2,3-dioxygenase 1 (Homo sapiens, UniProt P14902); assay: Inhibition of IDO1 in human A172 cells after 24 hrs in presence of IFNgamma by NFK green reagent based assay; type: cell-based
Chain of Indoleamine 2,3-dioxygenase 1 (P14902 whole entry): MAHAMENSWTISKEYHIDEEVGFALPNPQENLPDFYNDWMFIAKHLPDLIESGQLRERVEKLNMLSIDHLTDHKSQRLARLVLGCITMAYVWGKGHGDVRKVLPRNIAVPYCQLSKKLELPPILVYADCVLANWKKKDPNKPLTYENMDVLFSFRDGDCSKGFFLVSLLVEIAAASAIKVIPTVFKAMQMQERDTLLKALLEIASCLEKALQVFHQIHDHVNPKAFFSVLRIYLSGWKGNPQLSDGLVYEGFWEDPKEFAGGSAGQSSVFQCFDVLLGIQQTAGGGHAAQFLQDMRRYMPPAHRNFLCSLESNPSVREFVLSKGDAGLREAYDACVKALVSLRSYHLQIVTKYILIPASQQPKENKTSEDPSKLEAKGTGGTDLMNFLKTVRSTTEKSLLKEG

[4] = molecular target: T1, Tryptophan 2,3-dioxygenase (Homo sapiens, UniProt P48775); assay: Inhibition of TDO in human SW48 cells after 24 hrs by NFK green reagent based assay; type: cell-based
T1 sequence (P48775 whole entry): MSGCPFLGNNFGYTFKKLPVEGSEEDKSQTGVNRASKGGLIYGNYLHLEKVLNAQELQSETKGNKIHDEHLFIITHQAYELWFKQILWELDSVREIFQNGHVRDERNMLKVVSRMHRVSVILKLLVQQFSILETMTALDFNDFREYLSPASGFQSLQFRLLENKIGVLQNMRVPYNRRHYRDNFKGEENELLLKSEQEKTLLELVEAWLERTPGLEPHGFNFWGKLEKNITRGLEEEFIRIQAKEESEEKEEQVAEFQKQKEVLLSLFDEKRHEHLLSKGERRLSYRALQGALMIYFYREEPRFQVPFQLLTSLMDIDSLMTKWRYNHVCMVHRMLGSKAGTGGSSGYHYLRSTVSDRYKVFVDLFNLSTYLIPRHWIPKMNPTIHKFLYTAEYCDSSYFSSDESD

[5] = species on record: Homo sapiens; assay: Selectivity index, ratio of IC50 for inhibition of CYP3A4 (unknown origin) to EC50 for inhibition of EC50 for inhibition of TDO in human SW48 cells; type: cell-based
[6] = molecular target: Cytochrome P450 3A4 (Homo sapiens, UniProt P08684); assay: Inhibition of CYP3A4 (unknown origin); type: ADME
Chain of Cytochrome P450 3A4 (P08684 whole entry): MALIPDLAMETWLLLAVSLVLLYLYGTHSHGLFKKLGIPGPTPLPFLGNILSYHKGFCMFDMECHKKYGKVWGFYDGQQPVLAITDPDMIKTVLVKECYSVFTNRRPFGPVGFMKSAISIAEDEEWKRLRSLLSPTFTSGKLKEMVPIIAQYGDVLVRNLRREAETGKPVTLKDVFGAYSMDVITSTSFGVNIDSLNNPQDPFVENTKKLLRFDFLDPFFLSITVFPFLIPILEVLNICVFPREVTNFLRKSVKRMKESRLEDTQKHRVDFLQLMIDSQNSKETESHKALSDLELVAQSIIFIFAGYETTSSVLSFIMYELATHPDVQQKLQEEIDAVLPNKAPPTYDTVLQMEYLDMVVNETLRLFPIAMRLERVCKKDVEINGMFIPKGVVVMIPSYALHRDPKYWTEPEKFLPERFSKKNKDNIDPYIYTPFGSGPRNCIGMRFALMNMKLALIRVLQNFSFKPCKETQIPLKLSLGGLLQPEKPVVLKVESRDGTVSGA

[7] = Clearance in human liver microsomes; type: ADME, Microsome
Procedure, shortened: (§1)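 Clearance was measured in liver microsome incubations from human, rat and mouse. It is expressed as scaled clearance in mL/min/kg.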

[8] = Clearance in mouse liver microsomes; type: ADME, Microsome; procedure, shortened: as §1
[9] = Clearance in rat liver microsomes; type: ADME, Microsome; procedure, shortened: as §1
[10] = Volume of distribution at steady state in mouse; type: ADME, organism-based; conditions: in vivo, read-out: Vdss
[11] = AUC (infinity) in mouse; type: ADME, organism-based; set-up: time infinity; conditions: in vivo
[12] = Protein binding in mouse plasma assessed as unbound fraction; type: ADME, cell-free
[13] = Apparent permeability across apical to basolateral side in MDCK cells; type: ADME, cell-based, Canis lupus familiaris; conditions: dog
[14] = Kinetic solubility of compound; type: physicochemical; conditions: read-out: Kinetic_solubility
[15] = Clearance in iv dosed mouse plasma; type: ADME, organism-based
Procedure, shortened: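 Compounds were given to mice as discrete (single-compound) intravenous doses. Plasma clearance (CLp) is expressed in mL/min/kg.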

[16] = Half life in mouse; type: ADME, organism-based; conditions: in vivo
[17] = Unbound clearance in mouse plasma; type: ADME, cell-free
[18] = Oral bioavailability in mouse at 1 mg/kg dosed as cassette formulation; type: ADME, organism-based; conditions: in vivo
[19] = Oral bioavailability in mouse at 5 mg/kg; type: ADME, organism-based; conditions: in vivo
[20] = molecular target: T1, Tryptophan 2,3-dioxygenase; assay: Inhibition of TDO (unknown origin)
[21] = molecular target: T1, Tryptophan 2,3-dioxygenase; assay: Inhibition of recombinant human TDO using L-tryptophan as substrate preincubated for 5 mins followed by substrate addition and measured after 15 mins by RapidFire-Mass spectrometry
[22] = Cmax in mouse at 30 mg/kg; type: ADME, organism-based; set-up: dose 30 mg/kg; conditions: in vivo
[23] = system: Mus musculus; assay: In vivo inhibition of TDO in mouse assessed as blood tryptophan levels by measuring Cmax at 30 mg/kg (reference value: 340 microM); type: functional, organism-based; set-up: dose 30 mg/kg
Procedure, shortened: (§2)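 Mouse pharmacodynamic study with escalating doses up to 100 mg/kg and a vehicle-treated comparison group. Blood tryptophan concentration was followed over time.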

[24] = Cmax in mouse at 100 mg/kg; type: ADME, organism-based; set-up: dose 100 mg/kg; conditions: in vivo
[25] = system: Mus musculus; assay: In vivo inhibition of TDO in mouse assessed as blood tryptophan levels by measuring Cmax at 100 mg/kg (reference value: 340 microM); type: functional, organism-based; set-up: dose 100 mg/kg; procedure, shortened: as §2
[26] = system: Mus musculus; assay: In vivo inhibition of TDO in mouse assessed as blood tryptophan levels by measuring AUC at 100 mg/kg (reference value: 570 microM.hr); type: functional, organism-based; procedure, shortened: as §2
[27] = system: Mus musculus; assay: In vivo inhibition of TDO in mouse assessed as blood tryptophan levels by measuring AUC at 30 mg/kg (reference value: 570 microM.hr); type: functional, organism-based; procedure, shortened: as §2
[28] = system: Mus musculus; assay: In vivo inhibition of TDO in mouse assessed as blood tryptophan levels by measuring Cmax at 10 mg/kg (reference value: 340 microM); type: functional, organism-based; set-up: dose 10 mg/kg; procedure, shortened: as §2
[29] = AUC (infinity) in mouse at 10 mg/kg; type: ADME, organism-based; set-up: dose 10 mg/kg, time infinity; conditions: in vivo
[30] = system: Mus musculus; assay: In vivo inhibition of TDO in mouse assessed as blood tryptophan levels by measuring AUC at 10 mg/kg (reference value: 570 microM.hr); type: functional, organism-based; procedure, shortened: as §2
[31] = Cmax in mouse at 10 mg/kg; type: ADME, organism-based; set-up: dose 10 mg/kg; conditions: in vivo
[32] = AUC (infinity) in mouse at 100 mg/kg; type: ADME, organism-based; set-up: dose 100 mg/kg, time infinity; conditions: in vivo
[33] = AUC (infinity) in mouse at 30 mg/kg; type: ADME, organism-based; set-up: dose 30 mg/kg, time infinity; conditions: in vivo

logD [1]: 1.1
EC50 [3]: > 25000 nM
EC50 [4]: 3000 nM
SMILES: CC(=O)N1CC[C@@H]([C@H]2c3ccccc3-c3cncn32)[C@H](O)C1
Ratio EC50 [2]: > 8

logD [1]: 1.5
EC50 [3]: 2900 nM
IC50 [6]: 650 nM
SMILES: O[C@@H]1CCOC[C@H]1[C@H]1c2ccccc2-c2cncn21
Ratio IC50/EC50 [5]: 3.1
Ratio EC50 [2]: 14

logD [1]: 1.3
EC50 [3]: 1600 nM
IC50 [6]: 600 nM
EC50 [4]: 72 nM
SMILES: O[C@@H]1COCC[C@H]1[C@H]1c2ccccc2-c2cncn21
Ratio IC50/EC50 [5]: 8.3
Ratio EC50 [2]: 22

CLhep predicted [7]: 7.4 mL/min/kg
CLhep predicted [8]: 67 mL/min/kg
EC50 [3]: 2600 nM
IC50 [6]: 3600 nM
CLhep predicted [9]: 26 mL/min/kg
EC50 [4]: 35 nM
SMILES: NC(=O)c1ccc2c(c1)[C@@H](O)[C@H]([C@H]1c3ccccc3-c3cncn31)CC2
Ratio IC50/EC50 [5]: 100
Ratio EC50 [2]: 74

Vd [10]: 1.1 L/kg
AUC(0-inf) [11]: 0.81 µM·h
fraction unbound [12]: 0.09
Papp A→B [13]: 13 ×10⁻⁶ cm/s
solubility kinetic [14]: 149 µM (≈ 43.6 µg/mL)
clearance [15]: 28 mL/min/kg
half-life [16]: 46.8 min
CLhep predicted [7]: < 3.9 mL/min/kg
CL free [17]: 310 mL/min/kg
CLhep predicted [8]: 45 mL/min/kg
IC50 [6]: > 10000 nM
bioavailability [18]: 140%
bioavailability [19]: 70%
CLhep predicted [9]: 37 mL/min/kg
EC50 [4]: 130 nM
SMILES: O[C@@H]1c2ccnn2CC[C@H]1[C@H]1c2ccccc2-c2cncn21
Ratio IC50/EC50 [5]: > 77
Ratio EC50 [2]: 35

CLhep predicted [7]: 6.9 mL/min/kg
CLhep predicted [8]: 81 mL/min/kg
EC50 [3]: 1300 nM
IC50 [6]: 2800 nM
CLhep predicted [9]: 46 mL/min/kg
EC50 [4]: 65 nM
SMILES: CS(=O)(=O)c1ccc2c(c1)CC[C@@H]([C@H]1c3ccccc3-c3cncn31)[C@@H]2O
Ratio IC50/EC50 [5]: 43
Ratio EC50 [2]: 20

logD [1]: 2.2
CLhep predicted [7]: 5 mL/min/kg
CLhep predicted [8]: 59 mL/min/kg
EC50 [3]: 2200 nM
CLhep predicted [9]: 35 mL/min/kg
EC50 [4]: 70 nM
SMILES: O[C@@H]1CCC[C@H]1[C@H]1c2ccccc2-c2cncn21
Ratio EC50 [2]: 31

IC50 [20]: > 10000 nM
SMILES: O=C1CC(c2c[nH]c3ccc(F)cc23)C(=O)N1 (stereo not drawn) [PF-06840003]

Vd [10]: 1.1 L/kg
AUC ([11]; BLD = below limit of detection): Bld
fraction unbound [12]: 0.27
Papp A→B [13]: 23 ×10⁻⁶ cm/s
solubility kinetic [14]: 165 µM (≈ 48.6 µg/mL)
clearance [15]: 63 mL/min/kg
half-life [16]: 12.6 min
CLhep predicted [7]: < 3.9 mL/min/kg
CL free [17]: 230 mL/min/kg
CLhep predicted [8]: 45 mL/min/kg
EC50 [3]: 4600 nM
IC50 [6]: 8200 nM
bioavailability [18]: < 5%
CLhep predicted [9]: 33 mL/min/kg
EC50 [4]: 54 nM
SMILES: O[C@@H]1c2nonc2CC[C@H]1[C@H]1c2ccccc2-c2cncn21
Ratio IC50/EC50 [5]: 150
Ratio EC50 [2]: 85

CLhep predicted [7]: < 3.9 mL/min/kg
CLhep predicted [8]: 46 mL/min/kg
EC50 [3]: 13000 nM
IC50 [6]: 3300 nM
CLhep predicted [9]: 19 mL/min/kg
EC50 [4]: 380 nM
SMILES: Cn1ncc2c1CC[C@@H]([C@H]1c3ccccc3-c3cncn31)[C@@H]2O
Ratio IC50/EC50 [5]: 9
Ratio EC50 [2]: 34

logD [1]: 1.7
CLhep predicted [7]: 5.9 mL/min/kg
CLhep predicted [8]: 59 mL/min/kg
EC50 [3]: 1400 nM
CLhep predicted [9]: 27 mL/min/kg
EC50 [4]: 36 nM
SMILES: O[C@@H]1CC[C@H]1[C@H]1c2ccccc2-c2cncn21
Ratio EC50 [2]: 67

IC50 [21]: 17000 nM
SMILES: OCCn1c2ccccc2n2cnnc12

logD [1]: 3.9
CLhep predicted [7]: 16 mL/min/kg
CLhep predicted [8]: 75 mL/min/kg
EC50 [3]: 670 nM
CLhep predicted [9]: 42 mL/min/kg
EC50 [4]: 62 nM
SMILES: C[C@H]([C@H](O)C1CCCCC1)[C@H]1c2ccccc2-c2cncn21
Ratio EC50 [2]: 11

CLhep predicted [7]: 6.6 mL/min/kg
CLhep predicted [8]: 64 mL/min/kg
EC50 [3]: 880 nM
IC50 [6]: 6000 nM
CLhep predicted [9]: 33 mL/min/kg
EC50 [4]: 39 nM
SMILES: CS(=O)(=O)c1ccc2c(c1)[C@@H](O)[C@H]([C@H]1c3ccccc3-c3cncn31)CC2
Ratio IC50/EC50 [5]: 150
Ratio EC50 [2]: 23

CLhep predicted [7]: < 3.9 mL/min/kg
CLhep predicted [8]: 14 mL/min/kg
EC50 [3]: > 25000 nM
IC50 [6]: > 10000 nM
CLhep predicted [9]: 6.1 mL/min/kg
EC50 [4]: 7400 nM
SMILES: O[C@@H]1c2nncn2CC[C@H]1[C@H]1c2ccccc2-c2cncn21
Ratio IC50/EC50 [5]: > 1
Ratio EC50 [2]: > 3

Vd [10]: 1.4 L/kg
Cmax [22]: 21.2 µM
AUC(0-inf) [11]: 0.34 µM·h
fraction unbound [12]: 0.07
Cmax [24]: 70 µM
Papp A→B [13]: 11 ×10⁻⁶ cm/s
solubility kinetic [14]: 139 µM (≈ 42.2 µg/mL)
clearance [15]: 29 mL/min/kg
half-life [16]: 37.2 min
CLhep predicted [7]: 6.9 mL/min/kg
CL free [17]: 410 mL/min/kg
CLhep predicted [8]: 71 mL/min/kg
EC50 [3]: 1400 nM
AUC(0-inf) [29]: 5 µM·h
Cmax [31]: 4.1 µM
AUC(0-inf) [32]: 210 µM·h
IC50 [6]: 2400 nM
bioavailability [18]: 68%
AUC(0-inf) [33]: 35 µM·h
bioavailability [19]: 78%
CLhep predicted [9]: 38 mL/min/kg
EC50 [4]: 50 nM
SMILES: O[C@@H]1c2cnccc2CC[C@H]1[C@H]1c2ccccc2-c2cncn21
Cmax [23]: 560 µM
Cmax [25]: 540 µM
Ratio IC50/EC50 [5]: 48
AUC [26]: 404000 ng·h/mL
Ratio EC50 [2]: 28
AUC [27]: 229000 ng·h/mL
Cmax [28]: 420 µM
AUC [30]: 139000 ng·h/mL

logD [1]: 0.7
EC50 [3]: 970 nM
IC50 [6]: > 10000 nM
EC50 [4]: 87 nM
SMILES: CS(=O)(=O)N1CC[C@@H]([C@H]2c3ccccc3-c3cncn32)[C@H](O)C1
Ratio IC50/EC50 [5]: > 120
Ratio EC50 [2]: 11
